From ChEMBL document CHEMBL1122008, “Lipophilic 5'-(alkyl phosphate) esters of 1-beta-D-arabinofuranosylcytosine and its N4-acyl and 2,2'-anhydro-3'-O-acyl derivatives as potential prodrugs” (1982)

Legend:
Type in all cases: functional
Mus musculus [1] = assay: Antitumor activity against L1210 leukemia in mice (Percent increase in life span.) at the dose of 240 mg/kg (mice surviving 20 or more days)
Method in brief: (§1)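 Male B6D2F1J mice, groups of 5–9, inoculated ip with 10^5 L1210 cells on day 0. Dosing starts day 1 on a qd×5 or q4d(2,6) schedule. Vehicles are sterile water, pH 7.4 0.05 M potassium phosphate buffer, or 0.4% Tween 80/0.5% CMC/0.9% benzyl alcohol/0.9% saline. %ILS = (T/C − 1)×100 from median survival. Weights taken days 1 and 7.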

Mus musculus [2] = assay: Antitumor activity against L1210 leukemia in mice (Average weight per mouse on day 1.) at the dose of 180 mg/kg
Method in brief: (§2)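 Male B6D2F1J mice (5–9 per group) received 10^5 L1210 cells i.p. on day 0 and drug from day 1, given qd×5 or q4d(2,6). Vehicles were sterile water, 0.05 M potassium phosphate pH 7.4, or 0.4% Tween 80/0.5% CMC/0.9% benzyl alcohol/0.9% saline. Read-out is average body weight per mouse (g) on day 1.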

Mus musculus [3] = assay: Antitumor activity against L1210 leukemia in mice (Average weight per mouse on day 1.) at the dose of 240 mg/kg; method in brief: as §2
Mus musculus [4] = assay: Antitumor activity against L1210 leukemia in mice (Percent increase in life span.) at the dose of 180 mg/kg (mice surviving 20 or more days); method in brief: as §1
Mus musculus [5] = assay: Antitumor activity against L1210 leukemia in mice (Average 7-day weight change (%)) at the dose of 180 mg/kg
Method in brief: (§3)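 Male B6D2F1J mice, groups of five to nine, inoculated ip with 10^5 L1210 cells on day 0. Drug treatment started day 1 on qd×5 or q4d(2,6) schedule. Vehicles: ara-C in sterile water; the n-butyl phosphate ester in 0.05 M pH 7.4 potassium phosphate buffer; others as suspensions in 0.4% Tween 80/0.5% low-density CMC/0.9% benzyl alcohol/0.9% saline. Mice weighed days 1 and 7; 7-day weight change given as g/mouse and %.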

Mus musculus [6] = assay: Antitumor activity against L1210 leukemia in mice (Average 7-day weight change (%)) at the dose of 240 mg/kg; method in brief: as §3
Mus musculus [7] = assay: Antitumor activity against L1210 leukemia in mice (Average 7-day weight change) at the dose of 180 mg/kg; method in brief: as §3
Mus musculus [8] = assay: Antitumor activity against L1210 leukemia in mice (Average 7-day weight change) at the dose of 240 mg/kg; method in brief: as §3
Mus musculus [9] = assay: Antitumor activity against L1210 leukemia in mice (Percent increase in life span.) at the dose of 234 mg/kg (mice surviving 20 or more days); method in brief: as §1
Mus musculus [10] = assay: Antitumor activity against L1210 leukemia in mice (Average weight per mouse on day 1.) at the dose of 234 mg/kg; method in brief: as §2
Mus musculus [11] = assay: Antitumor activity against L1210 leukemia in mice (Average weight per mouse on day 1.) at the dose of 468 mg/kg; method in brief: as §2
Mus musculus [12] = assay: Antitumor activity against L1210/ara-C leukemia in mice (Average weight per mouse on day 1.) at the dose of 117 mg/kg
Method in brief: (§4)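 Male B6D2F1J mice, groups of 5–9, inoculated ip with 10^5 L1210/ara-C cells on day 0. Dosing began day 1 on a qd×5 or q4d(2,6) schedule. Ara-C was given in sterile water, the n-butyl phosphate ester in 0.05 M pH 7.4 potassium phosphate buffer, and others as suspensions in 0.4% Tween 80/0.5% CMC/0.9% benzyl alcohol/0.9% saline. Mice were weighed on days 1 and 7; 7-day change given in g and %.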

Mus musculus [13] = assay: Antitumor activity against L1210/ara-C leukemia in mice (Average weight per mouse on day 1.) at the dose of 234 mg/kg; method in brief: as §4
Mus musculus [14] = assay: Antitumor activity against L1210/ara-C leukemia in mice (Average weight per mouse on day 1.) at the dose of 468 mg/kg; method in brief: as §4
Mus musculus [15] = assay: Antitumor activity against L1210 leukemia in mice (Percent increase in life span.) at the dose of 117 mg/kg; method in brief: as §1
Mus musculus [16] = assay: Antitumor activity against L1210 leukemia in mice (Percent increase in life span.) at the dose of 468 mg/kg (mice surviving 20 or more days); method in brief: as §1
Mus musculus [17] = assay: Antitumor activity against L1210/ara-C leukemia in mice (Percent increase in life span.) at the dose of 117 mg/kg
Method in brief: (§5)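 Same protocol as the L1210 assay, but with 10^5 kinase-deficient L1210/ara-C cells inoculated ip into male B6D2F1J mice (groups of 5–9) on day 0. Treatment begins day 1, qd×5 or q4d(2,6). %ILS = (T/C − 1)×100 using median survival times of treated and control groups. Body weight recorded days 1 and 7.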

Mus musculus [18] = assay: Antitumor activity against L1210 leukemia in mice (Average 7-day weight change (%)) at the dose of 234 mg/kg; method in brief: as §3
Mus musculus [19] = assay: Antitumor activity against L1210 leukemia in mice (Average 7-day weight change (%)) at the dose of 468 mg/kg; method in brief: as §3
Mus musculus [20] = assay: Antitumor activity against L1210/ara-C leukemia in mice (Percent increase in life span.) at the dose of 234 mg/kg; method in brief: as §5
Mus musculus [21] = assay: Antitumor activity against L1210/ara-C leukemia in mice (Percent increase in life span.) at the dose of 468 mg/kg; method in brief: as §5
Mus musculus [22] = assay: Antitumor activity against L1210 leukemia in mice (Average 7-day weight change) at the dose of 234 mg/kg; method in brief: as §3
Mus musculus [23] = assay: Antitumor activity against L1210 leukemia in mice (Average 7-day weight change) at the dose of 117 mg/kg; method in brief: as §3
Mus musculus [24] = assay: Antitumor activity against L1210/ara-C leukemia in mice (Average 7-day weight change) at the dose of 117 mg/kg
Method in brief: (§6)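 Male B6D2F1J mice (5–9 per group) were given 10^5 L1210/ara-C cells i.p. on day 0, with treatment from day 1 on qd×5 or q4d(2,6). Vehicles were sterile water, pH 7.4 0.05 M phosphate buffer, or a Tween 80/CMC/benzyl alcohol saline suspension. Weights were taken on days 1 and 7; change is expressed in g/mouse and as a percentage.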

Mus musculus [25] = assay: Antitumor activity against L1210/ara-C leukemia in mice (Average 7-day weight change) at the dose of 234 mg/kg; method in brief: as §6
Mus musculus [26] = assay: Antitumor activity against L1210/ara-C leukemia in mice (Average 7-day weight change) at the dose of 468 mg/kg; method in brief: as §6
Mus musculus [27] = assay: Antitumor activity against L1210 leukemia in mice (Average 7-day weight change) at the dose of 468 mg/kg; method in brief: as §3
Mus musculus [28] = assay: Antitumor activity against L1210/ara-C leukemia in mice (Average 7-day weight change (%)) at the dose of 117 mg/kg; method in brief: as §6
Mus musculus [29] = assay: Antitumor activity against L1210/ara-C leukemia in mice (Average 7-day weight change (%)) at the dose of 234 mg/kg; method in brief: as §6
Mus musculus [30] = assay: Antitumor activity against L1210/ara-C leukemia in mice (Average 7-day weight change (%)) at the dose of 468 mg/kg; method in brief: as §6
Mus musculus [31] = assay: Antitumor activity against L1210 leukemia in mice (Average 7-day weight change (%)) at the dose of 117 mg/kg; method in brief: as §3
Mus musculus [32] = assay: Antitumor activity against L1210 leukemia in mice (Average weight per mouse on day 1.) at the dose of 117 mg/kg; method in brief: as §2

`CCCCCCCCCCCCCC(=O)O[C@H]1[C@@H]2Oc3nc(=N)ccn3[C@@H]2O[C@@H]1COP(=O)(O)OCCCC` showed an ILS at 240 mg/kg (Mus musculus [1]) of 112%, an Average weight (Mus musculus [2]) of 23.2 g mouse-1 and an Average weight (Mus musculus [3]) of 23.4 g mouse-1. It also gave an ILS at 180 mg/kg (Mus musculus [4]) of 100%, a Weight change (Mus musculus [5]) of -11% and a Weight change (Mus musculus [6]) of -17%. For the same compound, the Weight change (Mus musculus [7]) was -2.6 g mouse-1 and the Weight change (Mus musculus [8]) was -4 g mouse-1.
In the case of `CCCCCCCCCCCCCCCC(=O)O[C@H]1[C@@H]2Oc3nc(=N)ccn3[C@@H]2O[C@@H]1COP(=O)(O)OCC`, the ILS at 234 mg/kg (Mus musculus [9]) is reported as 138%, the Average weight (Mus musculus [10]) is reported as 24.2 g mouse-1 and the Average weight (Mus musculus [11]) is reported as 23.6 g mouse-1. For the same compound, the Average weight (Mus musculus [12]) was 22.4 g mouse-1, the Average weight (Mus musculus [13]) was 21.4 g mouse-1 and the Average weight (Mus musculus [14]) was 22 g mouse-1. It also gave an ILS at 117 mg/kg (Mus musculus [15]) of 75%, an ILS at 468 mg/kg (Mus musculus [16]) of 100% and an ILS at 117 mg/kg (Mus musculus [17]) of 0%. It also gave a Weight change (Mus musculus [18]) of -11%, a Weight change (Mus musculus [19]) of -16% and an ILS at 234 mg/kg (Mus musculus [20]) of 0%. The ILS at 468 mg/kg (Mus musculus [21]) was -13%, the Weight change (Mus musculus [22]) was -2.6 g mouse-1 and the Weight change (Mus musculus [23]) was -1.6 g mouse-1. For the same compound, the Weight change (Mus musculus [24]) was 2 g mouse-1, the Weight change (Mus musculus [25]) was 0.2 g mouse-1 and the Weight change (Mus musculus [26]) was -2.4 g mouse-1. For the same compound, the Weight change (Mus musculus [27]) was -3.8 g mouse-1, the Weight change (Mus musculus [28]) was 9% and the Weight change (Mus musculus [29]) was 1%. The Weight change (Mus musculus [30]) was -20%, the Weight change (Mus musculus [31]) was -7% and the Average weight (Mus musculus [32]) was 24.4 g mouse-1.
